Calls of active or inactive are those of the source. The calls are words filed in the database; no cut-off is given here.
Assays:
[1] = test system: MDA-MB-231; experiment: Growth inhibition of human MDA-MB-231 cells at 10 uM by MTT assay; type: functional; conditions: read-out: GI
[2] = Growth inhibition of human SKBR3 cells at 10 uM by MTT assay; type: functional; conditions: SK-BR-3, read-out: GI
[3] = test system: MCF7; experiment: Growth inhibition of human MCF7 cells at 10 uM by MTT assay; type: functional; conditions: read-out: GI
[4] = test system: MDA-MB-468; experiment: Growth inhibition of human MDA-MB-468 cells at 10 uM by MTT assay; type: functional; conditions: read-out: GI
[5] = test system: MCF7; experiment: Reduction in Mnk1 protein expression in human MCF7 cells at 0.63 uM to 20 uM after 24 hrs by SDS-PAGE and Western blotting method; type: functional, cell-based
In short: (§1)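 Breast cancer cells in RPMI 1640 with 10% FBS treated 24 h at indicated concentrations, DMSO vehicle control; equal protein loaded on SDS–PAGE and immunoblotted for Mnk1, Mnk2, peIF4E, eIF4E and cleaved PARP; blots reprobed for GAPDH as loading control.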

[6] = test system: LNCaP; experiment: Reduction in Mnk2 protein expression in human LNCAP cells at 0.6 uM to 20 uM after 24 hrs by SDS-PAGE and Western blotting method; type: functional, cell-based
In short: (§2)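 LNCaP cells (RPMI 1640, 10% FBS) exposed 24 h to 0.6–20 μM, DMSO vehicle control; equal protein on SDS–PAGE, immunoblotted for fAR, Mnk1/2, peIF4E, cyclin D1 and cleaved PARP; β-actin reprobe for loading.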

[7] = test system: MDA-MB-231; experiment: Effect on total eIF4E protein expression in human MDA-MB-231 cells at 0.63 uM to 20 uM after 24 hrs by SDS-PAGE and Western blotting method; type: functional, cell-based; in short: as §1
[8] = Growth inhibition of human PC3 cells by MTT assay; type: functional; conditions: PC-3
In short: (§3)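 Cells grown in RPMI 1640 with 10% FBS, plated at 2500 cells/well, treated across a dose range; growth read by MTT. GI50 taken from dose–response curves by nonlinear regression, at least three independent experiments.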

[9] = test system: MDA-MB-231; experiment: Growth inhibition of human MDA-MB-231 cells by MTT assay; type: functional; in short: as §3
[10] = test system: MDA-MB-231; experiment: Induction of apoptosis in human MDA-MB-231 cells assessed as increase in c-PARP formation at 0.63 uM to 20 uM after 24 hrs by SDS-PAGE and Western blotting method; type: functional, cell-based; in short: as §1
[11] = test system: MCF7; experiment: Growth inhibition of human MCF7 cells by MTT assay; type: functional; in short: as §3
[12] = test system: PC-3; experiment: Inhibition of cell migration of human PC3 cells at 5 uM after 24 hrs by wound healing assay; type: functional, cell-based
In short: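 Cells (5 × 10⁵ per well) grown to confluence, monolayer scratched at time zero, then exposed to 5 μM for 24 h; initial and final wounds photographed at 100×.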

[13] = molecular target: T1, Androgen receptor (Homo sapiens) (UniProt P10275); conditions: LNCaP, at 10 µM
T1 sequence (whole entry): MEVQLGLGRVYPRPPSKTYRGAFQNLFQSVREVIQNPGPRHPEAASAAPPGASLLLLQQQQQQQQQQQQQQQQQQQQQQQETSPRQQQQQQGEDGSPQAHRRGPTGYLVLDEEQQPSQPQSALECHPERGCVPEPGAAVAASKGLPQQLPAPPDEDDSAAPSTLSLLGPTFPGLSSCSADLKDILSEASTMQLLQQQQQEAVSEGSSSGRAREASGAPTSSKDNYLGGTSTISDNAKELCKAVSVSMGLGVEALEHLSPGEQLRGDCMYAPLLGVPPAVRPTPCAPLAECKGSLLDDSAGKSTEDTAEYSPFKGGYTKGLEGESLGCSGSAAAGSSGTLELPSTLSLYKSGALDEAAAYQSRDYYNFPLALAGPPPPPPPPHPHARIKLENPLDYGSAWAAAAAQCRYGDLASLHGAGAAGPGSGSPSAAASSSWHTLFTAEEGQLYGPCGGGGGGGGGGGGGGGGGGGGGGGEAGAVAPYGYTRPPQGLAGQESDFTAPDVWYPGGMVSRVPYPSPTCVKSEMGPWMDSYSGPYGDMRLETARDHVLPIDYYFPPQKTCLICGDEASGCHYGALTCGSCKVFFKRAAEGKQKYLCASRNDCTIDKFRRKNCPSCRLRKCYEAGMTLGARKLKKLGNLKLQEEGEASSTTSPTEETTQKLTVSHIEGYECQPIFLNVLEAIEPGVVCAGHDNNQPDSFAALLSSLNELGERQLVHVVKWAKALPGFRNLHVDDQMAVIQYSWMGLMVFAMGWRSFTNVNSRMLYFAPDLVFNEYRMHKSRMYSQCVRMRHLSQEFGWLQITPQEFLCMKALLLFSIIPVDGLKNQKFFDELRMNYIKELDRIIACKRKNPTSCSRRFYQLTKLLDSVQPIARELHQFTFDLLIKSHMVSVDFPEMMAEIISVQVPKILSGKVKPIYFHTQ

[14] = test system: MCF7; experiment: Induction of apoptosis in human MCF7 cells assessed as increase in c-PARP formation at 0.63 uM to 20 uM after 24 hrs by SDS-PAGE and Western blotting method; type: functional, cell-based; in short: as §1
[15] = test system: LNCaP; experiment: Induction of apoptosis in human LNCAP cells assessed as increase in c-PARP formation at 0.6 uM to 20 uM after 24 hrs by SDS-PAGE and Western blotting method; type: functional, cell-based; in short: as §2
[16] = test system: MDA-MB-468; experiment: Effect on total eIF4E protein expression in human MDA-MB-468 cells at 0.63 uM to 20 uM after 24 hrs by SDS-PAGE and Western blotting method; type: functional, cell-based; in short: as §1
[17] = test system: MDA-MB-468; experiment: Growth inhibition of human MDA-MB-468 cells by MTT assay; type: functional; in short: as §3
[18] = test system: MDA-MB-231; experiment: Reduction in peIF4E protein expression in human MDA-MB-231 cells at 0.63 uM to 20 uM after 24 hrs by SDS-PAGE and Western blotting method; type: functional, cell-based
In short: (§4)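 MCF-7, MDA-MB-231 and MDA-MB-468 cells, kept in RPMI 1640 with 10% FBS, were exposed for 24 h to a range of concentrations, with DMSO vehicle controls. Equal protein from lysates was separated by SDS–PAGE and probed for Mnk1, Mnk2, peIF4E, eIF4E and cPARP. GAPDH reprobing served as loading control.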

[19] = test system: MCF7; experiment: Reduction in peIF4E protein expression in human MCF7 cells at 0.63 uM to 20 uM after 24 hrs by SDS-PAGE and Western blotting method; type: functional, cell-based; in short: as §4
[20] = test system: MCF7; experiment: Reduction in Mnk2 protein expression in human MCF7 cells at 0.63 uM to 20 uM after 24 hrs by SDS-PAGE and Western blotting method; type: functional, cell-based; in short: as §1
[21] = test system: MDA-MB-231; experiment: Reduction in Mnk1 protein expression in human MDA-MB-231 cells at 0.63 uM to 20 uM after 24 hrs by SDS-PAGE and Western blotting method; type: functional, cell-based; in short: as §1
[22] = test system: MDA-MB-231; experiment: Reduction in Mnk2 protein expression in human MDA-MB-231 cells at 0.63 uM to 20 uM after 24 hrs by SDS-PAGE and Western blotting method; type: functional, cell-based; in short: as §1
[23] = test system: LNCaP; experiment: Reduction in Mnk1 protein expression in human LNCAP cells at 0.6 uM to 20 uM after 24 hrs by SDS-PAGE and Western blotting method; type: functional, cell-based; in short: as §2
[24] = test system: LNCaP; experiment: Reduction in fAR protein expression in human LNCAP cells at 0.6 uM to 20 uM after 24 hrs by SDS-PAGE and Western blotting method; type: functional, cell-based
In short: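 LNCaP cells were treated for 24 h across 0.6–20 μM, with vehicle (DMSO) controls. Equal protein from lysates was run on SDS–PAGE and immunoblotted for fAR, Mnk1/2, peIF4E, cyclin D1 and cleaved PARP. Blots were reprobed for β-actin as loading control.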

[25] = Growth inhibition of human SKBR3 cells by MTT assay; type: functional; conditions: SK-BR-3; in short: as §3
[26] = test system: MDA-MB-468; experiment: Reduction in Mnk1 protein expression in human MDA-MB-468 cells at 0.63 uM to 20 uM after 24 hrs by SDS-PAGE and Western blotting method; type: functional, cell-based; in short: as §1
[27] = test system: MDA-MB-468; experiment: Reduction in Mnk2 protein expression in human MDA-MB-468 cells at 0.63 uM to 20 uM after 24 hrs by SDS-PAGE and Western blotting method; type: functional, cell-based; in short: as §1
[28] = test system: LNCaP; experiment: Induction of apoptosis in human LNCAP cells assessed as reduction in cyclin D1 levels at 0.6 uM to 20 uM after 24 hrs by SDS-PAGE and Western blotting method; type: functional, cell-based; in short: as §2
[29] = test system: MDA-MB-468; experiment: Reduction in peIF4E protein expression in human MDA-MB-468 cells at 0.63 uM to 20 uM after 24 hrs by SDS-PAGE and Western blotting method; type: functional, cell-based; in short: as §4
[30] = Growth inhibition of human CWR22Rv1 cells by MTT assay; type: functional, CWR22R; conditions: 22Rv1; in short: as §3
[31] = test system: LNCaP; experiment: Effect on total eIF4E protein expression in human LNCAP cells at 0.6 uM to 20 uM after 24 hrs by SDS-PAGE and Western blotting method; type: functional, cell-based
[32] = test system: LNCaP; experiment: Growth inhibition of human LNCAP cells by MTT assay; type: functional; in short: as §3
[33] = test system: MCF7; experiment: Effect on total eIF4E protein expression in human MCF7 cells at 0.63 uM to 20 uM after 24 hrs by SDS-PAGE and Western blotting method; type: functional, cell-based; in short: as §1
[34] = test system: MDA-MB-468; experiment: Induction of apoptosis in human MDA-MB-468 cells assessed as increase in c-PARP formation at 0.63 uM to 20 uM after 24 hrs by SDS-PAGE and Western blotting method; type: functional, cell-based; in short: as §1
[35] = test system: MDA-MB-231; experiment: Antitumor activity against human MDA-MB-231 cells xenografted in SCID mouse assessed as inhibition of tumor growth at 20 mg/kg, ip dosed once daily for 5 days per week for 28 days; type: functional; conditions: MDA-MB-231, ip, in the assay text read “athymic nude mouse” for “SCID mouse”, route intraperitoneal, read-out: TGI
In short: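 Athymic nude female mice with subcutaneous MDA-MB-231 tumors (10 × 10⁶ cells; ~100 mm³ at randomization, n = 6/group) dosed ip once daily, 5 days/week for 28 days, in 40% β-cyclodextrin/ddH₂O; vehicle controls. %T/C computed as median tumor volume treated vs control at day 28 × 100. Body weight monitored.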

Compound: COc1cccc(C2=CCC(C)(C)C(/C=C/C(C)=C/C=C/C(C)=C\C(=O)NCc3ccc(O)cc3)=C2C)c1
- inhibition of growth at 10 µM [1]: ≥ 40%
- inhibition of growth at 10 µM [2]: ≥ 40%
- inhibition of growth at 10 µM [3]: ≥ 40%
- inhibition of growth at 10 µM [4]: ≥ 40%

Compound: CC1=C(/C=C/C(C)=C/C=C/C(C)=C\C(=O)Nc2ccccc2)C(C)(C)CCC1n1ccnc1 (stereo not drawn)
- inhibition [5]: Dose-dependent effect
- inhibition [6]: Dose-dependent effect
- Activity [7]: inactive
- GI50 [8]: 8.91 µM
- GI50 [9]: 1.74 µM
- Activity [10]: Dose-dependent effect
- GI50 [11]: 1.9 µM
- inhibition [12]: Active
- inhibition [13]: Active
- Activity [14]: Dose-dependent effect
- Activity [15]: Active
- Activity [16]: inactive
- GI50 [17]: 2.54 µM
- inhibition [18]: Dose-dependent effect
- inhibition [19]: Dose-dependent effect
- inhibition [20]: Dose-dependent effect
- inhibition [21]: Dose-dependent effect
- inhibition [22]: Dose-dependent effect
- inhibition [23]: Dose-dependent effect
- inhibition [24]: Dose-dependent effect
- GI50 [25]: 1.73 µM
- inhibition [26]: Dose-dependent effect
- inhibition [27]: Dose-dependent effect
- Activity [28]: Active
- inhibition [29]: Dose-dependent effect
- GI50 [30]: 1.28 µM
- Activity [31]: inactive
- GI50 [32]: 2.69 µM
- Activity [33]: inactive
- Activity [34]: Dose-dependent effect

Compound: CC1=C(/C=C/C(C)=C/C=C/C(C)=C\C(=O)NCc2ccc(O)cc2)C(C)(C)CC=C1c1cccnc1
- inhibition of growth at 10 µM [1]: ≥ 40%
- inhibition of growth at 10 µM [2]: ≥ 40%
- inhibition of growth at 10 µM [3]: ≥ 40%
- inhibition of growth at 10 µM [4]: ≥ 40%

Compound: COc1cccc(C2=CCC(C)(C)C(/C=C/C(C)=C/C=C/C(C)=C\C(=O)NCCc3ccc(O)cc3)=C2C)c1
- inhibition of growth at 10 µM [1]: ≥ 40%
- inhibition of growth at 10 µM [2]: ≥ 40%
- inhibition of growth at 10 µM [3]: ≥ 40%
- inhibition of growth at 10 µM [4]: ≥ 40%

Compound: CC1=C(/C=C/C(C)=C/C=C/C(C)=C/C(=O)Nc2ccc(F)cc2)C(C)(C)CCC1n1ccnc1 (stereo not drawn)
- inhibition in vivo at 20 mg/kg [35]: 97%
